Each structure is given as a SMILES string. Converted amounts (≈) assume the structure as drawn.

In general, solubility refers to the concentration that dissolves in the medium under given conditions. Read a low solubility as little dissolved substance. The logD is the decadic logarithm of the distribution of all forms, ionised or not, between an organic phase and buffer at a given pH. High values mean higher lipophilicity, low ones lower lipophilicity.

For data set [1], the species on record is Homo sapiens. As to the kind of experiment: Bronchorelaxant activity in human small airways assessed as remaining contraction at 10 uM relative to LTD4. It is filed as functional. In short, it runs like this:
(§1)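 Isolated human small airways (inner diameter <2.0 mm) were mounted in a previously described apparatus and contracted with LTD4. The test item was added, usually at 10 μM and also at 1 μM. %RC is the contraction remaining with the test item, expressed against the maximum LTD4-evoked contraction without it.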

Data set [2] is filed under the species Homo sapiens. Put plainly: Bronchorelaxant activity in human small airways assessed as remaining contraction at 1 uM relative to LTD4. The format is functional. In a few lines: as §1
A short description of data set [3]: Aqueous solubility of the compound. It is filed as physicochemical.
The nature of data set [4]: Lipophilicity log D of the compound at pH 7.4. Conditions: buffer. It is filed as physicochemical.
The species entered for data set [5] is Homo sapiens. As to the kind of experiment: Bronchorelaxant activity in human small airways assessed as remaining contraction at 10 uM relative to acetylcholine and histamine combination. The format is functional. In short, it runs like this:
(§2)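 Isolated human small airways (inner diameter <2.0 mm) were contracted with acetylcholine, with histamine, or with a cocktail of LTD4, acetylcholine and histamine. Test item at 10 μM; relaxation of each induced contraction was recorded.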

The species named for data set [6] is Homo sapiens. Put plainly: Bronchorelaxant activity in human small airways assessed as remaining contraction at 10 uM relative to histamine. It is filed as functional. In a few lines:
as §2

The species named for data set [7] is Homo sapiens. Put plainly: Bronchorelaxant activity in human small airways assessed as remaining contraction. The format is functional. In a few lines:
as §1

For data set [8], the species on record is Homo sapiens. Put plainly: Bronchorelaxant activity in human small airways assessed as remaining contraction at 10 uM relative to acetylcholine. The format is functional. In a few lines:
as §2

Regarding `N#Cc1ccc(CCCC(=O)N2CCc3c(Cl)c(O)c(O)c(Cl)c3C2)nc1`, the Activity in the data set filed under Homo sapiens [1] was 34%; in the data set listed under Homo sapiens [2] it was 86%. As to `O=C(CCCc1ccc(F)cn1)N1CCc2c(Cl)c(O)c(O)c(Cl)c2C1`, the Activity was 25% in the data set filed under Homo sapiens [1] and 89% in the data set listed under Homo sapiens [2].

As to `O=C(/C=C/c1ccccc1)N1CCc2c(Cl)c(O)c(O)c(Cl)c2C1`, the Activity was 41% in the data set filed under Homo sapiens [1] and 83% in the data set listed under Homo sapiens [2].

In data set [3], `C/C(=C\C(=O)N1CCc2c(Cl)c(O)c(O)c(Cl)c2C1)c1ccc(C(F)(F)F)nc1` registered a solubility of 18 µM (≈ 8.05 µg/mL). For the same compound, the Activity in the data set listed under Homo sapiens [1] was determined as 7%; in the data set listed under Homo sapiens [5], 82%; in the data set listed under Homo sapiens [6] it was 97%; in the data set listed under Homo sapiens [2], 74%; in the data set filed under Homo sapiens [8], 93%. Moreover, the logD in data set [4] came out at 3.5. In addition, the ED50 in the data set filed under Homo sapiens [7] is 2.27 µM. Consider `Cc1cc(C(F)(F)F)cnc1CCCC(=O)N1CCc2c(Cl)c(O)c(O)c(Cl)c2C1`, for which the Activity in the data set filed under Homo sapiens [1] came to 7%; in the data set listed under Homo sapiens [2], 67%. On to `O=C(CCCc1ncc(C(F)(F)F)cc1C1CCCCC1)N1CCc2c(Cl)c(O)c(O)c(Cl)c2C1`, for which the Activity in the data set filed under Homo sapiens [1] amounted to 77%. With `O=C(CCCc1ccc(C(F)(F)F)cn1)N1CCc2c(Cl)c(O)c(O)c(Cl)c2C1`, the Activity in the data set filed under Homo sapiens [1] was 19%; in the data set filed under Homo sapiens [2], 72%. Turning to `Cc1nc(C(F)(F)F)ncc1/C=C/C(=O)N1CCc2c(Cl)c(O)c(O)c(Cl)c2C1`, the Activity came out at 18% in the data set filed under Homo sapiens [1] and 88% in the data set filed under Homo sapiens [2]. `O=C(/C=C/c1cccnc1)N1CCc2c(Cl)c(O)c(O)c(Cl)c2C1`: the Activity in the data set filed under Homo sapiens [1] turned out to be 44%; in the data set listed under Homo sapiens [2], 100%. For the compound `O=C(CCc1ccc(C(F)(F)F)nc1)N1CCc2c(F)c(O)c(O)c(F)c2C1`, the Activity in the data set filed under Homo sapiens [1] is 85%. Regarding `O=C(CCCc1ccc([N+](=O)[O-])cn1)N1CCc2c(Cl)c(O)c(O)c(Cl)c2C1`, the figures for the Activity in the data set filed under Homo sapiens [1] and in the data set listed under Homo sapiens [2] were 33% and 74%, respectively. For the compound `O=C(CCCc1ccc(Cl)cc1)N1CCc2c(Cl)c(O)c(O)c(Cl)c2C1`, the Activity came out at 16% in the data set filed under Homo sapiens [1] and 80% in the data set listed under Homo sapiens [2].

In the case of `Cc1nc(C(F)(F)F)ccc1/C=C/C(=O)N1CCc2c(Cl)c(O)c(O)c(Cl)c2C1`, the Activity amounted to 9% in the data set filed under Homo sapiens [1] and 71% in the data set filed under Homo sapiens [2]. For `O=C(/C=C/c1ccc(C(F)(F)F)nc1)N1CCc2c(c3c(c4c2CCO4)OCC3)C1`, the Activity in the data set listed under Homo sapiens [1] came out at 91%. As for `O=C(/C=C/c1ccc(C(F)(F)F)nc1)N1CCc2c(Cl)c(O)c(O)c(Cl)c2C1`, the Activity in the data set listed under Homo sapiens [1] was determined as 6%; in the data set filed under Homo sapiens [2], 87%. Take `O=C(CCCc1ccc(C(F)(F)F)nc1)N1CCc2c(Cl)c(O)c(O)c(Cl)c2C1`: the values for the Activity in the data set filed under Homo sapiens [1] and in the data set listed under Homo sapiens [2] were 26% and 93%, respectively. Take `CS(=O)(=O)c1ccc(CCCC(=O)N2CCc3c(Cl)c(O)c(O)c(Cl)c3C2)nc1`: the values for the Activity in the data set listed under Homo sapiens [1] and in the data set filed under Homo sapiens [2] were 72% and 99%, respectively. Take `O=C(/C=C/c1ccc(F)cn1)N1CCc2c(Cl)c(O)c(O)c(Cl)c2C1`: in the data set filed under Homo sapiens [1], the Activity came out at 24%. Take `Cc1c(O)c(O)c(C)c2c1CCN(C(=O)/C=C/c1ccc(C(F)(F)F)nc1)C2`: the Activity in the data set filed under Homo sapiens [1] came out at 75%. With `COc1ccc(CCCC(=O)N2CCc3c(Cl)c(O)c(O)c(Cl)c3C2)nc1`, the Activity in the data set listed under Homo sapiens [1] is 31%; in the data set filed under Homo sapiens [2], 96%. For `O=C(CCCc1ccc(Cl)cn1)N1CCc2c(Cl)c(O)c(O)c(Cl)c2C1`, in that order: 15% and 85%. Take `O=C(CCCc1ncc(C(F)(F)F)cc1-c1ccccc1)N1CCc2c(Cl)c(O)c(O)c(Cl)c2C1`: the results for the Activity in the data set listed under Homo sapiens [1] and in the data set filed under Homo sapiens [2] were 38% and 90%, respectively. Turning to `O=C(CCc1ccc(C(F)(F)F)nc1)N1CCc2c(Cl)c(O)c(O)c(Cl)c2C1`, in the data set listed under Homo sapiens [1], the Activity turned out to be 29%. Same read-out and setting: the result for `O=C(/C=C/c1ccc(O)cc1)N1CCc2c(Cl)c(O)c(O)c(Cl)c2C1` reads 32%.

With `O=C(CCCc1ncc(C(F)(F)F)cc1Cl)N1CCc2c(Cl)c(O)c(O)c(Cl)c2C1`, the Activity in the data set listed under Homo sapiens [1] came to 5%; in the data set filed under Homo sapiens [2], 61%.

The values are drawn from ChEMBL document CHEMBL1221309, “Synthesis of novel tetrahydroisoquinoline bronchodilators” (Bioorg Med Chem Lett, 2010).
